According to ChEMBL document CHEMBL5705886, “GSK1070916, a potent Aurora B/C kinase inhibitor with broad antitumor activity in tissue culture cells and human tumor xenograft models” (Mol Cancer Ther, 2009):
Active and inactive are the calls of the source. The calls are words filed in the database; no cut-off is given here.

Key:
OVCAR-4 = test: Antiproliferative activity against human OVCAR-4 cells assessed as inhibition of cell viability measured for 6 to 7 days by cell titer glo assay; format: functional, cell-based
Procedure, shortened: (§1)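 Cells seeded in recommended growth medium, held overnight at 37°C in 5% CO2, then exposed to serial dilutions of inhibitor for 6–7 d. A time-zero plate was read with CellTiter-Glo at dosing. Luminescent viability read at the end. No-cell wells subtracted as background, data expressed as percent of DMSO control.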

[1] = Antiproliferative activity against human PLB-985 cells assessed as inhibition of cell viability measured for 6 to 7 days by cell titer glo assay; format: functional, cell-based; procedure, shortened: as §1
786-0 = test: Antiproliferative activity against human 786-0 cells assessed as inhibition of cell viability measured for 6 to 7 days by cell titer glo assay; format: functional, cell-based
Procedure, shortened: (§2)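 Tumor lines plated in recommended growth media, overnight at 37°C, 5% CO2, then given serial dilutions; a T=0 plate read with CellTiter-Glo at dosing. After 6–7 d of exposure, viability read by CellTiter-Glo luminescence. No-cell wells subtracted, data expressed as % of DMSO control.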

RL = test: Antiproliferative activity against human RL cells assessed as inhibition of cell viability measured for 6 to 7 days by cell titer glo assay; format: functional, cell-based; procedure, shortened: as §1
[2] = Toxicity in SCID nude mouse xenografted with human MCF7 cells assessed as drug tolerance at 50 to 100 mg/kg, ip administered once daily for 5 consecutive days with 2 days off scheduled for 3 cycles measured upto 60 days; format: organism-based; details: in vivo, 1440 h, dose 50-100 mg/kg, time < 60 day
DU-145 = test: Antiproliferative activity against human DU-145 cells assessed as inhibition of cell viability measured for 6 to 7 days by cell titer glo assay; format: functional, cell-based
Procedure, shortened: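 Cells plated in recommended growth medium, held overnight at 37°C in 5% CO2, then given serial dilutions of inhibitor; a T=0 set read with CellTiter-Glo at dosing. Luminescent viability read after 6–7 d exposure.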

SK-MEL-2 = test: Antiproliferative activity against human SK-MEL-2 cells assessed as inhibition of cell viability measured for 6 to 7 days by cell titer glo assay; format: functional, cell-based; procedure, shortened: as §1
EB2 = test: Antiproliferative activity against human EB2 cells assessed as inhibition of cell viability measured for 6 to 7 days by cell titer glo assay; format: functional, cell-based; procedure, shortened: as §2
[3] = In vivo inhibition of Aurora B in human HCT-116 cells xenografted in athymic nude mouse assessed as reduction in HH3-S10 phosphorylation at 100 mg/kg, ip single dose measured upto 24 hrs relative to control; format: functional; design: scale not given: the % may be the effect or the level left
U2OS = test: Antiproliferative activity against human U2OS cells assessed as inhibition of cell viability measured for 6 to 7 days by cell titer glo assay; format: functional, cell-based
A549 [4] = test: Effect on cell cycle distribution in human A549 cells assessed as increase in >4N DNA content at 2 to 5000 nM incubated for 24 to 72 hrs by flow cytometry based analysis; format: functional; details: dose 2-5000 nM, time 24-72 hrs
MEG-01 = test: Antiproliferative activity against human MEG-01 cells assessed as inhibition of cell viability measured for 6 to 7 days by cell titer glo assay; format: functional, cell-based
Procedure, shortened: (§3)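 Cells seeded in recommended growth medium, incubated overnight at 37°C in 5% CO2, then exposed to serial dilutions of inhibitor for 6–7 d. A parallel plate was read with CellTiter-Glo at compound addition as a T=0 value. The luminescent viability readout had no-cell background subtracted and was expressed as % of DMSO control.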

[5] = target: Aurora kinase C (Homo sapiens) (UniProt Q9UQB9); test: Binding affinity to Aurora C (unknown origin) assessed as dissociation half life
A549 [6] = test: Effect on cell cycle distribution in human A549 cells assessed as increase in 4N DNA content at 2 to 5000 nM incubated for 24 to 72 hrs by flow cytometry based analysis; format: functional; details: dose 2-5000 nM, time 24-72 hrs
OVCAR-3 = test: Antiproliferative activity against human OVCAR-3 cells assessed as inhibition of cell viability measured for 6 to 7 days by cell titer glo assay; format: functional, cell-based; procedure, shortened: as §1
CCRF-SB = test: Antiproliferative activity against human CCRF-SB cells assessed as inhibition of cell viability measured for 6 to 7 days by cell titer glo assay; format: functional, cell-based; procedure, shortened: as §2
SW48 = test: Antiproliferative activity against human SW48 cells assessed as inhibition of cell viability measured for 6 to 7 days by cell titer glo assay; format: functional, cell-based; procedure, shortened: as §1
[7] = Toxicity in SCID nude mouse xenografted with human NCI-H460 cells assessed as body weight loss at 25 to 100 mg/kg, ip administered once daily for 5 consecutive days with 2 days off scheduled for 3 cycles measured upto 60 days relative to control; format: organism-based; details: in vivo, 1440 h, dose 25-100 mg/kg, time < 60 day
CA46 = test: Antiproliferative activity against human CA46 cells assessed as inhibition of cell viability measured for 6 to 7 days by cell titer glo assay; format: functional, cell-based; procedure, shortened: as §2
MIA PaCa-2 = test: Antiproliferative activity against human Mia PaCa cells assessed as inhibition of cell viability measured for 6 to 7 days by cell titer glo assay; format: functional, cell-based; procedure, shortened: as §3
T47D = test: Antiproliferative activity against human T47D cells assessed as inhibition of cell viability measured for 6 to 7 days by cell titer glo assay; format: functional, cell-based; procedure, shortened: as §1
SU-DHL-5 = test: Antiproliferative activity against human SU-DHL-5 cells assessed as inhibition of cell viability measured for 6 to 7 days by cell titer glo assay; format: functional, cell-based; procedure, shortened: as §1
PC-3 = test: Antiproliferative activity against human PC-3 cells assessed as inhibition of cell viability measured for 6 to 7 days by cell titer glo assay; format: functional, cell-based; procedure, shortened: as §1
[8] = Antiproliferative activity against human RCH-ACV cells assessed as inhibition of cell viability measured for 6 to 7 days by cell titer glo assay; format: functional, cell-based; procedure, shortened: as §1
[9] = Toxicity in SCID nude mouse xenografted with human HCT-116 cells assessed as drug tolerance at 25 to 100 mg/kg, ip administered once daily for 5 consecutive days with 2 days off scheduled for 3 cycles measured upto 60 days; format: organism-based; details: in vivo, 1440 h, dose 25-100 mg/kg, time < 60 day
HL-60 = test: Antitumor activity in human HL-60 cells xenografted in SCID mouse assessed as median survival time at 25 mg/kg, ip administered once daily for 5 consecutive days with 2 days off scheduled for 2 cycles measured upto 120 days; format: functional; details: time <= 120 day
DB = test: Antiproliferative activity against human DB cells assessed as inhibition of cell viability measured for 6 to 7 days by cell titer glo assay; format: functional, cell-based; procedure, shortened: as §2
COLO 320DM = test: Antiproliferative activity against human COLO 320DM cells assessed as inhibition of cell viability measured for 6 to 7 days by cell titer glo assay; format: functional, cell-based; procedure, shortened: as §2
CCRF-CEM = test: Antiproliferative activity against human CCRF-CEM cells assessed as inhibition of cell viability measured for 6 to 7 days by cell titer glo assay; format: functional, cell-based; procedure, shortened: as §2
[10] = Antiproliferative activity against human SKO-007 cells assessed as inhibition of cell viability measured for 6 to 7 days by cell titer glo assay; format: functional, cell-based; procedure, shortened: as §1
[11] = Toxicity in SCID nude mouse xenografted with human HL-60 cells assessed as body weight loss at 100 mg/kg, ip administered once daily for 5 consecutive days with 2 days off scheduled for 2 cycles measured upto 60 days; format: organism-based; details: in vivo, 1440 h, time < 60 day
JVM-3 = test: Antiproliferative activity against human JVM-3 cells assessed as inhibition of cell viability measured for 6 to 7 days by cell titer glo assay; format: functional, cell-based; procedure, shortened: as §3
MOLT-16 = test: Antiproliferative activity against human MOLT-16 cells assessed as inhibition of cell viability measured for 6 to 7 days by cell titer glo assay; format: functional, cell-based; procedure, shortened: as §3

Chain of Aurora kinase C (Homo sapiens) (Q9UQB9 whole entry): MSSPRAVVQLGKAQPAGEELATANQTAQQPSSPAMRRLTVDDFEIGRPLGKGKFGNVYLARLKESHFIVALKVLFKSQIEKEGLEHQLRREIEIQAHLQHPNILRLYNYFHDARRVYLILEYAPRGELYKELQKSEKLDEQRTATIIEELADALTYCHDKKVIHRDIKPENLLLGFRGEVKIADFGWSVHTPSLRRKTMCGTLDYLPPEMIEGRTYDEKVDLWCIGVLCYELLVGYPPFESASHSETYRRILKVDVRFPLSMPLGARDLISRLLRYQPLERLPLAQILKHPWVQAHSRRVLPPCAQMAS

Compound CCn1cc(-c2ccnc3[nH]c(-c4cccc(CN(C)C)c4)cc23)c(-c2ccc(NC(=O)N(C)C)cc2)n1 [GSK-1070916] has an EC50 (OVCAR-4) of 11 nM, an EC50 [1] of 1 nM and an EC50 (786-0) of 57 nM. For the same compound, the EC50 (RL) was 10 nM, the Activity [2] was “Toxic” and the EC50 (DU-145) was 15 nM. It also gave an EC50 (SK-MEL-2) of 2 nM, an EC50 (EB2) of 2 nM and an Activity [3] greater than 60%. The EC50 (U2OS) was 34 nM, the Activity (A549 [4]) was “Active” and the EC50 (MEG-01) was 44 nM. The T1/2 [5] was 4.5 h, the Activity (A549 [6]) was “Active” and the EC50 (OVCAR-3) was 3 nM. It also gave an EC50 (CCRF-SB) of 2 nM, an EC50 (SW48) of 2 nM and an Activity [7] of less than 15%. The EC50 (CA46) was 5 nM, the EC50 (MIA PaCa-2) was 3 nM and the EC50 (T47D) was 13 nM. For the same compound, the EC50 (SU-DHL-5) was 5 nM, the EC50 (PC-3) was 11 nM and the EC50 [8] was 4 nM. The Activity [9] was “Non-Toxic”, the MST (HL-60) was 57 days and the EC50 (DB) was 11 nM. It also gave an EC50 (COLO 320DM) of 96 nM, an EC50 (CCRF-CEM) of 7 nM and an EC50 [10] of 352 nM. The Activity [11] was “Toxic”, the EC50 (JVM-3) was 2 nM and the EC50 (MOLT-16) was 3 nM.
